Data set [1] in a line: folding enthalpy; higher = less favourable; fluorescence melt of hairpins on a sequencing array, two-state fit. Conditions: sodium 0.088 M. Summed up: (§1)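 Melting temperature and folding enthalpy were derived from bootstrapped two-state fits. The fitted temperatures were raised by 9.35 °C to agree with UV melts, and four replicates were combined by inverse variance. The underlying data were Cy3 fluorescence images of library hairpins, with annealed Cy3 and quencher oligos, on a sequenced MiSeq flow cell in 50 mM Na-HEPES pH 8.0, 25 mM NaCl, taken in 2.5 °C steps up to 60 °C, normalised to pre-quench Cy3 and to control constructs.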

Data set [2] in a line: melting temperature; fluorescence melt of hairpins on a sequencing array, two-state fit, raised by 9.35 °C to match UV melts. Conditions: sodium 0.088 M. A digest of the protocol: as §1

For GATCGTAATGACGATC ((((((....)))))), the folding enthalpy in data set [1] is -34.3 kcal/mol. In addition, the Tm in data set [2] stood at 52.8 °C.

As to GATCGTACAACGATC ((((((...)))))), the folding enthalpy in data set [1] is -37.4 kcal/mol. Further, in data set [2], the Tm is 56.5 °C.

Turning to GATCGTACAGACGATC ((((((....)))))), the folding enthalpy in data set [1] was -54.1 kcal/mol. Moreover, the Tm in data set [2] was 52.5 °C.

GATCGTACGAACGATC ((((((....)))))): the folding enthalpy in data set [1] was -34.3 kcal/mol. Besides, the Tm in data set [2] was 53.3 °C.

On to GATCGTACGCACGATC ((((((....)))))), for which the folding enthalpy in data set [1] was -37.4 kcal/mol. In data set [2], the Tm is 55.1 °C.

Turning to GATCGTAGAAACGATC ((((((....)))))), the folding enthalpy in data set [1] was -35.2 kcal/mol. In addition, the Tm in data set [2] was 51.1 °C.

Turning to GATCGTATAAACGATC ((((((....)))))), the folding enthalpy in data set [1] was -31.9 kcal/mol. The Tm in data set [2] came out at 54.7 °C.

For GATCGTATATACGATC ((((((....)))))), the folding enthalpy in data set [1] was -35.1 kcal/mol. For the same sequence, in data set [2], the Tm is 56.6 °C.

In the case of GATCGTATTGACGATC ((((((....)))))), in data set [1], the folding enthalpy is -22.8 kcal/mol. Besides, in data set [2], the Tm is 55 °C.

Take GATCGTCAATACGATC ((((((....)))))): the folding enthalpy in data set [1] was -39.2 kcal/mol. Also, the Tm in data set [2] amounted to 54.6 °C.

With GATCGTCACCACGATC ((((((....)))))), the folding enthalpy in data set [1] is -40.9 kcal/mol. For the same sequence, in data set [2], the Tm amounted to 54 °C.

Consider GATCGTCACTACGATC ((((((....)))))), for which the folding enthalpy in data set [1] was -46.1 kcal/mol. The Tm in data set [2] was 55 °C.

On to GATCGTCAGACGATC ((((((...)))))), for which the folding enthalpy in data set [1] was -35.2 kcal/mol. In addition, the Tm in data set [2] was determined as 52.5 °C.

Regarding GATCGTCAGCACGATC ((((((....)))))), the folding enthalpy in data set [1] is -27.8 kcal/mol. Besides, the Tm in data set [2] turned out to be 52.6 °C.

As for GATCGTCATCACGATC ((((((....)))))), the folding enthalpy in data set [1] is -43.8 kcal/mol. In data set [2], the Tm was determined as 52.2 °C.

Regarding GATCGTCATGACGATC ((((((....)))))), the folding enthalpy in data set [1] is -40.3 kcal/mol. The Tm in data set [2] came to 61.4 °C.

As to GATCGTCCATACGATC ((((((....)))))), the folding enthalpy in data set [1] is -41.8 kcal/mol. Moreover, the Tm in data set [2] amounted to 54.8 °C.

As for GATCGTCCGAACGATC ((((((....)))))), in data set [1], the folding enthalpy was -39.2 kcal/mol. The Tm in data set [2] turned out to be 55.2 °C.

Take GATCGTCCTACGATC ((((((...)))))): the folding enthalpy in data set [1] was -38.6 kcal/mol. Also, the Tm in data set [2] is 56.5 °C.

As to GATCGTCCTCACGATC ((((((....)))))), the folding enthalpy in data set [1] was -42.9 kcal/mol. Besides, in data set [2], the Tm stood at 53.5 °C.

For the sequence GATCGTCGCCACGATC ((((((....)))))), in data set [1], the folding enthalpy was -42.1 kcal/mol. In addition, the Tm in data set [2] came out at 53.8 °C.

GATCGTCGGCACGATC ((((((....)))))): the folding enthalpy in data set [1] is -21.4 kcal/mol. In addition, the Tm in data set [2] stood at 53 °C.

With GATCGTCTATACGATC ((((((....)))))), the folding enthalpy in data set [1] was -38.9 kcal/mol. Also, the Tm in data set [2] came to 54.8 °C.

Turning to GATCGTCTCAACGATC ((((((....)))))), in data set [1], the folding enthalpy is -41.6 kcal/mol. In data set [2], the Tm is 57.6 °C.

With GATCGTCTCCACGATC ((((((....)))))), in data set [1], the folding enthalpy was -38.1 kcal/mol. Also, the Tm in data set [2] amounted to 53.7 °C.

For GATCGTCTCGACGATC ((((((....)))))), the folding enthalpy in data set [1] was -40.9 kcal/mol. The Tm in data set [2] amounted to 65.3 °C.

For GATCGTCTGCACGATC ((((((....)))))), the folding enthalpy in data set [1] is -38.3 kcal/mol. In addition, in data set [2], the Tm amounted to 55.3 °C.

With GATCGTCTTAACGATC ((((((....)))))), the folding enthalpy in data set [1] is -41.3 kcal/mol. In addition, the Tm in data set [2] is 58.5 °C.

As for GATCGTCTTCACGATC ((((((....)))))), the folding enthalpy in data set [1] is -45.7 kcal/mol. The Tm in data set [2] came to 53.4 °C.

For GATCGTGATAACGATC ((((((....)))))), the folding enthalpy in data set [1] is -40.2 kcal/mol. The Tm in data set [2] is 63.6 °C.

Turning to GATCGTGCAAACGATC ((((((....)))))), the folding enthalpy in data set [1] was -33 kcal/mol. For the same sequence, the Tm in data set [2] came to 66.9 °C.

Consider GATCGTGCACACGATC ((((((....)))))), for which, in data set [1], the folding enthalpy is -41.3 kcal/mol. The Tm in data set [2] amounted to 64.7 °C.

Turning to GATCGTGCCCACGATC ((((((....)))))), the folding enthalpy in data set [1] is -39.8 kcal/mol. In addition, the Tm in data set [2] was 59.7 °C.

Turning to GATCGTGCTCACGATC ((((((....)))))), the folding enthalpy in data set [1] is -48.2 kcal/mol. Moreover, the Tm in data set [2] amounted to 58.9 °C.

As to GATCGTGCTGACGATC ((((((....)))))), the folding enthalpy in data set [1] was -36.4 kcal/mol. The Tm in data set [2] was 55.8 °C.

GATCGTGGAAACACGATC (((((((....))))))): the folding enthalpy in data set [1] was -41.2 kcal/mol. Moreover, the Tm in data set [2] amounted to 66.3 °C.

GATCGTGGAAACATGGTC ((.(.((....)).).)): in data set [1], the folding enthalpy is -20.4 kcal/mol. The Tm in data set [2] is 32.7 °C.

With GATCGTGGAACGATC ((((((...)))))), the folding enthalpy in data set [1] was -35.7 kcal/mol. The Tm in data set [2] turned out to be 66.8 °C.

These data come from the array DNA melting data of Ke et al. (doi:10.1101/2024.01.08.574731).
